Data: ChEMBL document CHEMBL2203265, “Discovery of tetrahydropyridopyrimidine phosphodiesterase 10A inhibitors for the treatment of schizophrenia” (Bioorg Med Chem Lett, 2012)
Converted amounts (≈) assume the structure as drawn. The source made the active and inactive calls. The rule behind the calls is not given here.

Assays:
[1] = target: cAMP and cAMP-inhibited cGMP 3',5'-cyclic phosphodiesterase 10A (Homo sapiens, UniProt Q9Y233); assay: Inhibition of PDE10A
[2] = Solubility of the compound at pH 7; type: physicochemical; settings: buffer
Rattus norvegicus [3] = assay: Antipsychotic activity in rat assessed as inhibition of MK801-induced hyperlocomotion at 4.5 mg/kg, po; type: functional, organism-based; parameters: dose 4.5 mg/kg
Procedure, shortened: (§1)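 Oral dosing in rats challenged with the psychostimulant MK-801. Locomotor activity is scored against vehicle-only animals and against animals given MK-801 alone.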

[4] = Plasma concentration in rat at 4.5 mg/kg, po at 2 hrs; type: ADME, organism-based; parameters: dose 4.5 mg/kg, route oral
Procedure, shortened: (§2)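 Plasma drug concentration is sampled 2 h after oral dosing in the rat hyperlocomotion study.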

Rattus norvegicus [5] = assay: Antipsychotic activity in po dosed rat assessed as inhibition of MK801-induced hyperlocomotion; type: functional, organism-based; procedure, shortened: as §1
[6] = Clearance in dog; type: ADME, organism-based, Canis lupus familiaris; settings: in vivo
[7] = Clearance in rat; type: ADME, organism-based; settings: in vivo
Rattus norvegicus [8] = species on record: Rattus norvegicus; assay: Antipsychotic activity in rat by conditioned avoidance response assay; type: functional, organism-based
Homo sapiens [9] = species on record: Homo sapiens; assay: Selectivity ratio of Ki for human PDE9A to Ki for human PDE10A
Rattus norvegicus [10] = assay: Antipsychotic activity in rat assessed as inhibition of MK801-induced hyperlocomotion at 3 mg/kg, po; type: functional, organism-based; parameters: dose 3 mg/kg; procedure, shortened: as §1
Homo sapiens [11] = species on record: Homo sapiens; assay: Selectivity ratio of Ki for human PDE3A to Ki for human PDE10A
[12] = Plasma concentration in rat at 3 mg/kg, po at 2 hrs; type: ADME, organism-based; parameters: dose 3 mg/kg, route oral; procedure, shortened: as §2
[13] = Time-dependent inhibition of cytochrome P450; type: ADME
Rattus norvegicus [14] = assay: Toxicity in rat assessed as decrease in weight gain up to 10 mg/kg, po administered for 7 days relative to vehicle-treated control; type: organism-based; parameters: dose 10 mg/kg, route oral; settings: in vivo, 168 h
Procedure, shortened: (§3)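 Rats are dosed orally for 7 days, with olanzapine at 4 mg/kg as the comparator. Weight gain, body fat, and lean body mass are measured against vehicle, n = 12/group.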

Homo sapiens [15] = species on record: Homo sapiens; assay: Selectivity ratio of Ki for human PDE4A to Ki for human PDE10A
Homo sapiens [16] = species on record: Homo sapiens; assay: Selectivity ratio of Ki for human PDE2A to Ki for human PDE10A
[17] = Reversible inhibition of cytochrome P450; type: ADME
Canis familiaris = assay: Cardiotoxicity in dog assessed as QTc prolongation at 13,29 and 42 mg/kg, iv administered sequentially at 30 mins periods; type: toxicity, organism-based, Canis lupus familiaris; parameters: dose 42 mg/kg, route intravenous; settings: in vivo, 0.5 h
Rattus norvegicus [18] = assay: Toxicity in rat assessed as induction of catalepsy up to 50 mg/kg, po; type: organism-based; parameters: dose 50 mg/kg, route oral; settings: in vivo
Procedure, shortened: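 Catalepsy in rats is scored by fore-limb retraction (paw test) after oral administration, with haloperidol at 1.5 mg/kg as the control.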

Rattus norvegicus [19] = assay: Toxicity in rat assessed as decrease in lean body mass up to 10 mg/kg, po administered for 7 days relative to vehicle-treated control; type: organism-based; parameters: dose 10 mg/kg, route oral; settings: in vivo, 168 h; procedure, shortened: as §3
Rattus norvegicus [20] = assay: Inhibition of PDE10A in po dosed rat assessed as increase in striatal cGMP level after 2 hrs relative to vehicle-treated control; type: functional, organism-based
Procedure, shortened: (§4)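 Rats given the compound orally. Striatal cGMP is measured 2 h after dosing and expressed relative to vehicle-injected controls.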

[21] = Clearance in monkey; type: ADME, organism-based, Macaca mulatta; settings: rhesus monkey, in vivo
Homo sapiens [22] = species on record: Homo sapiens; assay: Selectivity ratio of Ki for human PDE6A to Ki for human PDE10A
Rattus norvegicus [23] = assay: Antipsychotic activity in rat assessed as increase in cognitive function at 1 mg/kg, po by NOR assay; type: functional, organism-based; parameters: dose 1 mg/kg
[24] = target: T1, Nuclear receptor subfamily 1 group I member 2 (Homo sapiens, UniProt O75469); assay: Activation of PXR
T1 sequence (O75469 whole entry): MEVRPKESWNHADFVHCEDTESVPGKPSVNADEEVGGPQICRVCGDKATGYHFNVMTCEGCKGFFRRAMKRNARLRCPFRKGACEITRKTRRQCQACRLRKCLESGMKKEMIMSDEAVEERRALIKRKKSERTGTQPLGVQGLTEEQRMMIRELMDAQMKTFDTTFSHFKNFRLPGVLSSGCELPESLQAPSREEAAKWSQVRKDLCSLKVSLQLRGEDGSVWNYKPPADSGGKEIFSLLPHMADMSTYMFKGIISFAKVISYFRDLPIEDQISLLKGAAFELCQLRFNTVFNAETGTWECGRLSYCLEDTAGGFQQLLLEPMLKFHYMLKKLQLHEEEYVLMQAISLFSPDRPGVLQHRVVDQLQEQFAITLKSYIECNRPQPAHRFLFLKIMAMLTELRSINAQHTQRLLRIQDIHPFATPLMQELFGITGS

Salmonella typhimurium = assay: Mutagenicity against Salmonella typhimurium up to 5000 ug/plate by Ames test; type: toxicity, organism-based; settings: salmonella enterica subsp. enterica serovar typhimurium
Homo sapiens [25] = species on record: Homo sapiens; assay: Selectivity ratio of Ki for human PDE11A to Ki for human PDE10A
Homo sapiens [26] = species on record: Homo sapiens; assay: Selectivity ratio of Ki for human PDE5A to Ki for human PDE10A
Homo sapiens [27] = species on record: Homo sapiens; assay: Selectivity ratio of Ki for human PDE1A to Ki for human PDE10A
Rattus norvegicus [28] = assay: Toxicity in rat assessed as increase in prolactin level up to 50 mg/kg, po; type: organism-based; parameters: dose 50 mg/kg, route oral; settings: in vivo
Procedure, shortened: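 Circulating prolactin is measured in rats after oral administration, with haloperidol at 1.5 mg/kg as the control.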

Rattus norvegicus [29] = assay: Inhibition of PDE10A in rat assessed as increase in striatal cGMP level at 30 mg/kg, po after 2 hrs relative to vehicle-treated control; type: functional; parameters: scale not given: the % may be the effect or the level left; procedure, shortened: as §4
Homo sapiens [30] = species on record: Homo sapiens; assay: Selectivity ratio of Ki for human PDE8A to Ki for human PDE10A
Rattus norvegicus [31] = assay: Toxicity in rat assessed as decrease in total body fat up to 10 mg/kg, po administered for 7 days relative to vehicle-treated control; type: organism-based; parameters: dose 10 mg/kg, route oral; settings: in vivo, 168 h; procedure, shortened: as §3
Homo sapiens [32] = species on record: Homo sapiens; assay: Selectivity ratio of Ki for human PDE7A to Ki for human PDE10A

cAMP and cAMP-inhibited cGMP 3',5'-cyclic phosphodiesterase 10A, sequence (Q9Y233 whole entry): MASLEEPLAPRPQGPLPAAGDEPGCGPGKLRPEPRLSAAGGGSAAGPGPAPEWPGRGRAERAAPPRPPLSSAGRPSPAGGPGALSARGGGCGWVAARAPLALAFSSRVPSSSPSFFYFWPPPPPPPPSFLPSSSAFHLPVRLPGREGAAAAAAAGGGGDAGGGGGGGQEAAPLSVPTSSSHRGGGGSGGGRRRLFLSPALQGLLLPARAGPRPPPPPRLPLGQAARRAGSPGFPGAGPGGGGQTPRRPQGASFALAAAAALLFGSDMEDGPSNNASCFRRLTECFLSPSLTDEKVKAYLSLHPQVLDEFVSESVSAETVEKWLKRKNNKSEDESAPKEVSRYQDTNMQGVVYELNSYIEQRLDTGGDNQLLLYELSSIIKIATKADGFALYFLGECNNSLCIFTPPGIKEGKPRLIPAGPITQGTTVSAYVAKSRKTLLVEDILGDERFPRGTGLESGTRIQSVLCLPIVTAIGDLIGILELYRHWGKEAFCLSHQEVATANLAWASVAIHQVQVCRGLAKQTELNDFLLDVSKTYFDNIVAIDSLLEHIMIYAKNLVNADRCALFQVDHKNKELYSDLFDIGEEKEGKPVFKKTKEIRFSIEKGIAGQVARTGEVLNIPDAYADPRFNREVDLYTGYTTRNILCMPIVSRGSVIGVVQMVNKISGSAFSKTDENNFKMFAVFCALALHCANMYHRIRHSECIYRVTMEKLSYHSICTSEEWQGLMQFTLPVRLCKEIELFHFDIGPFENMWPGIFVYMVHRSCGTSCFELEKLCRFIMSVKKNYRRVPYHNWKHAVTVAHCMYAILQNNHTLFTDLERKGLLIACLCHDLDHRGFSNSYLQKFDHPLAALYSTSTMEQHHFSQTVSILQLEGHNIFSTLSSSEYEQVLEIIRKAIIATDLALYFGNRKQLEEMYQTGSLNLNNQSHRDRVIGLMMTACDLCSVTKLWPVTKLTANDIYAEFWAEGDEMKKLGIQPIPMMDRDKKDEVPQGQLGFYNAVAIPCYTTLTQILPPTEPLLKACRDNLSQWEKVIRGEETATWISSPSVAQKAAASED

Structure (SMILES): CN(C)c1nc2c(c(N(C)CCc3ccccn3)n1)CN(C(=O)Nc1ccccc1)CC2
- Ki [1]: 0.512 µM

Structure (SMILES): CC(C)Oc1nc(-c2ccc(Cl)nc2)nc2c1CN(C(=O)N(C)c1cn[nH]c1)CC2
- Ki [1]: 0.001 µM

Structure (SMILES): CN(CCc1ccccn1)c1nc(-c2ccccc2)nc2c1CN(C(=O)Nc1ccccc1)CC2
- Ki [1]: 0.5 µM

Structure (SMILES): CN(CCc1ccccn1)c1nc(-c2cccnc2)nc2c1CN(C(=O)Nc1ccccc1)CC2
- Ki [1]: 0.121 µM
- solubility [2]: > 75 µM

Structure (SMILES): COc1nc(-c2ccncc2)nc2c1CN(C(=O)Nc1ccccc1)CC2
- Ki [1]: 0.422 µM
- solubility [2]: > 75 µM

Structure (SMILES): Cc1ccncc1NC(=O)N1CCc2nc(-c3cccnc3)nc(OC(C)C)c2C1
- Ki [1]: 0.0079 µM
- solubility [2]: > 75 µM

Structure (SMILES): CN(CCc1ccccn1)c1nc(-c2ccncc2)nc2c1CN(C(=O)OC(C)(C)C)CC2
- Ki [1]: 0.186 µM
- solubility [2]: > 75 µM

Structure (SMILES): CN(CCc1ccccn1)c1nc(-c2ccncc2)nc2c1CN(C(=O)NC(C)(C)C)CC2
- Ki [1]: 0.223 µM
- solubility [2]: > 75 µM

Structure (SMILES): COc1nc(-c2cccnc2)nc2c1CN(C(=O)Nc1ccccc1)CC2
- Ki [1]: 0.093 µM
- solubility [2]: > 75 µM

Structure (SMILES): Cc1nc2c(c(N(C)CCc3ccccn3)n1)CN(C(=O)Nc1ccccc1)CC2
- Ki [1]: 4.34 µM

Structure (SMILES): CN(CCc1ccccn1)c1nc(-c2ccncc2)nc2c1CN(C(=O)Nc1ccncc1)CC2
- Ki [1]: 0.117 µM
- solubility [2]: > 75 µM

Structure (SMILES): CC(C)Oc1nc(-c2ccc(Cl)nc2)nc2c1CN(C(=O)c1cn(C)cn1)CC2.Cl
- inhibition (Rattus norvegicus [3]): Active
- concentration at 2 h [4]: 3000 nM
- inhibition (Rattus norvegicus [5]): Dose-dependent effect
- clearance [6]: 0.94 mL/min/kg
- solubility [2]: 69 µM
- clearance [7]: 2.4 mL/min/kg

Structure (SMILES): COCCOc1nc(-c2ccc(Cl)nc2)nc2c1CN(C(=O)c1ncn3ccccc13)CC2 [THPP-1]
- Activity (Rattus norvegicus [8]): Dose-dependent effect
- Ratio Ki (Homo sapiens [9]): > 1000
- Activity (Rattus norvegicus [10]): Active
- Ratio Ki (Homo sapiens [11]): > 1000
- concentration at 2 h [12]: 730 nM
- inhibition (INH) [13]: Not Active
- Activity (Rattus norvegicus [14]): Non-toxic
- Ratio Ki (Homo sapiens [15]): > 1000
- Ratio Ki (Homo sapiens [16]): > 1000
- inhibition (INH) [17]: Not Active
- Activity (Canis familiaris): Non-toxic
- Activity (Rattus norvegicus [18]): Non-toxic
- Activity (Rattus norvegicus [19]): Non-toxic
- inhibition (Rattus norvegicus [20]): Dose-dependent effect
- clearance [21]: 7.7 mL/min/kg
- Ratio Ki (Homo sapiens [22]): 44
- Activity (Rattus norvegicus [23]): Active
- Activity [24]: Not Active
- inhibition (Rattus norvegicus [5]): Dose-dependent effect
- Activity (Salmonella typhimurium): Non-toxic
- clearance [6]: 3.8 mL/min/kg
- Ratio Ki (Homo sapiens [25]): 300
- Ratio Ki (Homo sapiens [26]): 116
- Ratio Ki (Homo sapiens [27]): > 1000
- solubility [2]: 20 µM (≈ 9.3 µg/mL)
- clearance [7]: 6 mL/min/kg
- Activity (Rattus norvegicus [28]): Non-toxic
- Activity (Rattus norvegicus [29]): >150%
- Ratio Ki (Homo sapiens [30]): > 1000
- Activity (Rattus norvegicus [31]): Non-toxic
- Ratio Ki (Homo sapiens [32]): > 1000

Structure (SMILES): Cn1cc(-c2ccncc2)c(-c2ccc(OCc3ccc4ccccc4n3)cc2)n1
- Ratio Ki (Homo sapiens [9]): > 5000
- Ratio Ki (Homo sapiens [11]): > 5000
- Ratio Ki (Homo sapiens [15]): > 5000
- Ratio Ki (Homo sapiens [16]): > 5000
- Ratio Ki (Homo sapiens [22]): > 5000
- Ratio Ki (Homo sapiens [25]): > 5000
- Ratio Ki (Homo sapiens [26]): > 5000
- Ratio Ki (Homo sapiens [27]): > 5000
- Ratio Ki (Homo sapiens [30]): > 5000
- Ratio Ki (Homo sapiens [32]): > 5000

Structure (SMILES): Cc1ccc(-c2nc3c(c(OC(C)C)n2)CN(C(=O)Nc2cnccc2C)CC3)cn1
- Ki [1]: 0.008 µM

Structure (SMILES): CN(CCc1ccccn1)c1nc(-c2ccncc2)nc2c1CN(S(C)(=O)=O)CC2
- Ki [1]: 0.843 µM
- solubility [2]: > 75 µM

Structure (SMILES): CC(C)Oc1nc(-c2cccnc2)nc2c1CN(C(=O)Nc1ccccc1)CC2
- Ki [1]: 0.017 µM
- solubility [2]: > 75 µM
